Assay outcomes deposited in PubChem BioAssay by Broad Institute.
PolyA inhibitor: inhibitors of polyadenylation in S. cerevisiae; AID 1875; S. cerevisiae SKY197-pL101 polyadenylation reporter, beta-gal luminescence; efflux-impaired pdr1/pdr3 knockout yeast; score 100 = 6 SD above DMSO; activity score, % at 12 µM; 300,000 tested, 0.02% active;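 active = lowest replicate activity score at least 50, where 100 means six control SD above control mean; inconclusive = lowest score under 50 but half or more replicates reach 50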;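 also: yeast exposed to compound for 9 h at 30 °C; higher score means more reporter readthrough which indicates perturbed polyadenylation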
HIF activator: HIF pathway transcriptional activation; U2OS HRE-luciferase reporter, luminescence; normalized: DMSO 0%, desferrioxamine 100%; activation, % at 7.5 µM (by protocol); 300,000 tested, 0.32% active;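 active = mean activation of at least 10% of the iron chelator positive control signal, with at least half of replicates also reaching 10%; inconclusive = mean and replicate majority disagree about reaching 10%; inactive = mean and most replicates under 10%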
CSC inhib: cancer stem cell inhibition; inhibition, % at 7.5 µM; cancer stem cell-like cells viability, luminescence; 300,000 tested, 1.1% active; in the data active = inhibition above about 75%; inconclusive = no clear call, values can overlap the other calls; tested in HMLE shEcad cells
Calb FLC: affects C. albicans growth with fluconazole; C. albicans CaCi-2 (fluconazole-resistant clinical isolate) + fluconazole, Alamar Blue growth, 48 h; growth inhibition, % (no concentration beside the values); 300,000 tested, 0.57% active;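 active = growth inhibition above about 58% in most replicates, limit read from the data, passing the limit was not always enough; inconclusive = exactly half the replicates above a set limit; inactive = most replicates below a set limit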;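 also: all wells also contain fluconazole at 8 µg/ml as a sub-toxic cotreatment; 0% = median of DMSO wells and 100% = median of geldanamycin control wells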
T cruzi repl: blocks replication of Trypanosoma cruzi | 300,000 tested, 1.4% active | inhibition, % (concentration not given with the values) | T. cruzi beta-gal in NIH3T3, luminescence, 90 h | AID 1885;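 active = mean inhibition across valid replicates above about 55%, limit read from the data; inconclusive = mean below that limit but half or more replicates reach it; inactive = mean below it, under half of replicates reach it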;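 also: signal also drops with host cell toxicity which is not excluded here; 0% = plate median of DMSO wells and 100% = zero luminescence signal; higher percent means less beta-gal luminescence so fewer parasites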
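System: NIH/3T3 fibroblasts plus reporter T. cruzi. Medium: DMEM plus 2% FBS. Probe or stimulus: 5000 reporter trypomastigotes per well. Compound: single 50 nL compound addition per well in DMSO. Incubation: co-culture of at least 90 h after 3 h attachment. Detection: GalScreen β-gal luminescence, detergent lysis, 60 min. Evaluation: parasite load inhibition, %.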
Beta cell apopt: blocks beta cell apoptosis; INS-1E cytokine-induced death, ATP luminescence, 48 h; percent of positive-control rescue, neutral wells zero; protection from apoptosis, % (test concentration not listed); 300,000 tested, 0.8% active; AID 435005;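 active = Every replicate reaches about 75%, or at least half do and their mean reaches it too, limit read from the data; inconclusive = At least half of replicates reach the limit but their mean does not; inactive = Under half of replicates reach the limit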;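 also: 0% = cytokine-treated negative control wells and 100% = positive control rescue; higher means more ATP so stronger rescue from cytokine killing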
* marks the source's active call; other numbers are inactive results; ? = inconclusive; . = no result shown. Only some compounds are listed: those with a hit (about 3.1% of all), similar ones and a draw of the others.

SMILES	PolyA inhibitor	HIF activator	CSC inhib	Calb FLC	T cruzi repl	Beta cell apopt
COc1ccc(CCC(=O)Nc2cccc(S(=O)(=O)N3CCCCCC3)c2)cc1OC	.	.	4	.	.	-3
CC(=O)O[C@H]1[C@H](C)OC=C[C@@H]1OC(C)=O	0	0	10	-1	4	.
CC(C)C[C@H](N)c1nnc(SCC(=O)Nc2ccc(Br)cc2)o1	-11	-1	-25	0	0	-6
C/C(=N/Nc1cc(-c2ccccc2)nc(-c2ccccc2)n1)c1ccc(O)cc1	-8	3	106*	0	52	7
Cn1cccc1C(=O)Nc1nc(-c2ccccn2)cs1	-14	3	24	?	66*	52
Cc1ccc2[nH]c(C)c(/C=C/c3cc[n+](C)cc3)c2c1	1	-43	15	94*	57*	72
Cc1ccc(NC(=O)c2ccc(Cl)c(S(=O)(=O)N3CCCCC3)c2)nc1	.	.	-9	.	.	-21
CC(N)(C(=O)O)c1cccc(OCc2cccc(Cl)c2)c1 (stereo not drawn)	9	1	-6	-3	-8	-1
O=[N+]([O-])c1cccc(COc2ncnc3cc([N+](=O)[O-])ccc23)c1	10	0	23	20	64*	14
c1ccc(Nc2scc(-c3ccccc3)[n+]2Cc2ccco2)cc1	9	2	9	-10	-14	0
COc1cccc(CNCCc2c[nH]c3ccccc23)c1OCc1ccc(F)cc1	22	0	15	16	49	24
Clc1ccc(OCCCCCN2CCCC2)c(Br)c1	-18	0	23	11	68*	2
Cc1sc2ncnc(N3CCN(S(=O)(=O)c4ccc(C(C)(C)C)cc4)CC3)c2c1C	.	.	6	.	.	124*
Nc1nc(OCC2CCCCC2)c2[nH]cnc2n1	-7	0	0	-4	-13	.
COc1cccc(-n2c(CN3CCN(c4cccc(C)c4)C(C)C3)nc3ccc([N+](=O)[O-])cc3c2=O)c1 (stereo not drawn)	17	-3	18	0	59*	7
Cc1ccc(C)c(S(=O)(=O)N2CCN(Cc3ccc(O)c4ncccc34)CC2)c1	7	29*	5	110*	-5	87*
Cc1cccn2c(=O)c3cc(C(=O)NC4CCCC4)c(=N)n(Cc4ccc(F)cc4)c3nc12	0	0	-17	6	36	31
Cc1ccc(C)c(S(=O)(=O)/N=C2\C=C(NS(=O)(=O)c3ccccc3)C(=O)c3ccccc32)c1	-12	0	.	67	-9	1
NC(=O)c1ccc(N2CCN(c3ccccc3O)CC2)c([N+](=O)[O-])c1	0	-1	5	2	11	4
CCN(CC)Cc1cc2[nH]c3c4ccc(Cl)cc4ncc3c2cc1OC	3	-3	.	-23	62*	.
O=C(NCCc1c[nH]c2ccccc12)C(=O)Nc1ccccc1	2	3	81*	0	-32	-3
CN(C)S(=O)(=O)Oc1ccsc1C(=O)Nc1cccc(Cl)c1Cl	-8	0	4	8	62*	0
Cc1cccnc1Nc1nc(-c2ccccc2)cs1	-1	2	22	-45	26	.
CCN(CC(=O)Nc1ccc(NC(C)=O)cc1)C(=O)CCCOc1ccc(C(C)(C)C)cc1	2	1	29	3	-9	93*
O=C(O)c1cccc(N/N=C/c2sc(N3CCOCC3)nc2-c2ccccc2)c1	8	1	0	-2	0	4
SMILES	PolyA inhibitor	HIF activator	CSC inhib	Calb FLC	T cruzi repl	Beta cell apopt
COc1cc([N+](=O)[O-])ccc1NC(=O)NCCCN1CCCC1=O	?	0	-3	0	16	-7
Cc1ccc(-c2cc3c(N=O)c4ccccc4c-3n[nH]2)cc1	15	-3	87*	17	20	49
CCCCc1nnc(NC(=O)c2ccc(N3CCCC3=O)cc2)s1	-2	-19	5	14	7	.
C/C(=N\NC(=O)c1nnn(-c2nonc2N)c1CN(C)c1ccccc1)c1cccnc1	-18	0	3	3	-10	-1
CC(=O)c1sc(-c2ccc(F)cc2)cc1NS(=O)(=O)c1ccc(C)cc1	-8	1	1	-3	-11	-6
Cc1ccc(N2CC(NC(=O)C3CC3)CC2=O)cc1 (stereo not drawn)	-5	0	-3	-5	-3	.
Cc1cc(N2CCCCC2)nc(NCc2ccccc2)n1	6	3	.	-7	56*	52
O=C1NC(=O)/C(=C\c2ccc(Br)o2)S1	7	1	14	87*	69*	5
CCCn1c(=O)c(C(=O)N/N=C/c2ccc(F)cc2)c(O)c2ccccc21	9	-1	9	1	-11	18
O=C(Cn1ncc(Cl)c(Cl)c1=O)Nc1ccc2c(c1)OCO2	.	.	.	.	.	-7
COc1ccc([C@H]2CC(=O)C=C(c3cc4ccccc4c4ccccc34)C2)cc1	.	.	53	.	.	2
CCOC(=O)/C=C/c1ccc2c(c1)S(=O)(=O)N(Cc1ccc(OC)cc1)[C@H]2CC(=O)OCC	1	-1	3	-3	0	1
Cc1sc(-n2c(C)cc(/C=C3\SC(=S)NC3=O)c2C)c(C#N)c1C	3	0	79*	46	-40	-6
O=C(O)c1ccc(-c2nc(-c3ccc(Cl)cc3)cs2)cc1	12	1	.	91*	-6	.
CC(=O)Nc1ccc(NC(=O)Cc2sc(-c3cccnc3)nc2-c2ccc(C)cc2)cc1	-3	0	-5	3	70*	2
N#Cc1c(N)n(Cc2ccccc2)c(=O)c2cc([N+](=O)[O-])ccc12	2	0	13	-3	57*	-6
O=C(O)c1cc(N/N=C/c2ccc(-c3ccccc3)cc2)ccc1Cl	1	-33	9	15	-2	-2
CN(C)CCCNc1oc(-c2ccccc2Cl)nc1S(=O)(=O)c1ccc(F)cc1	8	0	5	-9	62*	.
COC(=O)c1c(NC(=O)c2cccc(S(=O)(=O)N3CCN(C)CC3)c2)sc(C)c1C	0	0	57	-1	41	.
COc1ccc(NS(=O)(=O)c2ccc(O)c(NC(=O)c3ccc(S(=O)(=O)N4CCCCCC4)cc3)c2)cc1	-14	0	.	25	-25	-6
Cc1cc2ccccn2c1C(=O)c1ccc([N+](=O)[O-])o1	-82	0	?	?	74*	-62
